Results: ChEMBL document CHEMBL5104202, “Structure-Uptake Relationship Studies of Oxazolidinones in Gram-Negative ESKAPE Pathogens” (J Med Chem, 2022)
Converted amounts (≈) assume the structure as drawn.

Columns and labels:
Escherichia coli [1] = assay: Antibacterial activity against efflux pump lacking Escherichia coli assessed as inhibition of bacterial growth; assay type: functional, organism-based
Klebsiella pneumoniae [2] = assay: Antibacterial activity against multidrug resistant Klebsiella pneumoniae ATCC13883 assessed as inhibition of bacterial growth incubated for 24 hrs in MHI medium by twofold serial dilution method; assay type: functional
Pseudomonas aeruginosa [3] = assay: Antibacterial activity against efflux pump lacking/recombinant OM pore producing Pseudomonas aeruginosa assessed as inhibition of bacterial growth; assay type: functional, organism-based
Klebsiella pneumoniae [4] = assay: Antibacterial activity against multidrug resistant Klebsiella pneumoniae ATCC13883 assessed as inhibition of bacterial growth incubated for 24 hrs in M9-MOPS medium by twofold serial dilution method; assay type: functional
Escherichia coli [5] = assay: Antibacterial activity against Escherichia coli SQ110 DTC C2610A incubated for 24 hrs by twofold serial dilution method; assay type: functional
How it was run: (§1)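 E. coli SQDTC (TolC-deficient, single rRNA operon) carrying LZD-resistant 23S rRNA substitutions. Compounds come from 10 mM DMSO stocks and are twofold serially diluted in 96-well plates.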

Escherichia coli [6] = assay: Antibacterial activity against Escherichia coli SQ110 DTC G2032A incubated for 24 hrs by twofold serial dilution method; assay type: functional; how it was run: as §1
Escherichia coli [7] = assay: Antibacterial activity against wild type Escherichia coli assessed as inhibition of bacterial growth; assay type: functional, organism-based
Acinetobacter baumannii [8] = assay: Antibacterial activity against recombinant OM pore producing Acinetobacter baumannii assessed as inhibition of bacterial growth; assay type: functional, organism-based
Staphylococcus aureus = assay: Antibacterial activity against Staphylococcus aureus ATCC 25923 incubated for 24 hrs by twofold serial dilution method; assay type: functional
How it was run: (§2)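 MICs by twofold serial dilution in 96-well plates from 10 mM DMSO stocks. Cultures grown in the indicated media; for E. coli, A. baumannii and P. aeruginosa, inducers were 0.1% arabinose, 1% arabinose and 0.1 mM IPTG respectively.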

Escherichia coli [9] = assay: Antibacterial activity against recombinant OM pore producing Escherichia coli assessed as inhibition of bacterial growth; assay type: functional, organism-based
Acinetobacter baumannii [10] = assay: Antibacterial activity against efflux pump lacking/recombinant OM pore producing Acinetobacter baumannii assessed as inhibition of bacterial growth; assay type: functional, organism-based
Escherichia coli [11] = assay: Antibacterial activity against Escherichia coli SQ110 DTC incubated for 24 hrs by twofold serial dilution method; assay type: functional; how it was run: as §2
Pseudomonas aeruginosa [12] = assay: Antibacterial activity against multidrug resistant Pseudomonas aeruginosa BAA 2108 assessed as inhibition of bacterial growth incubated for 24 hrs in M9-MOPS medium by twofold serial dilution method; assay type: functional
Escherichia coli [13] = assay: Antibacterial activity against Escherichia coli SQ110 incubated for 24 hrs by twofold serial dilution method; assay type: functional; how it was run: as §2
Pseudomonas aeruginosa [14] = assay: Antibacterial activity against multidrug resistant Pseudomonas aeruginosa BAA 2109 assessed as inhibition of bacterial growth incubated for 24 hrs in MHI medium by twofold serial dilution method; assay type: functional
Escherichia coli [15] = assay: Antibacterial activity against efflux pump lacking/recombinant OM pore producing Escherichia coli incubated for 24 hrs by twofold serial dilution method; assay type: functional
How it was run: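 E. coli efflux-knockout/hyperporinated strain grown in M9 medium with 50 mM MOPS (pH 7.2) and 0.2% xylose. OM pore induced with 0.1% arabinose. Compounds come from 10 mM DMSO stocks and are twofold serially diluted in 96-well plates.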

Pseudomonas aeruginosa [16] = assay: Antibacterial activity against recombinant OM pore producing Pseudomonas aeruginosa assessed as inhibition of bacterial growth; assay type: functional, organism-based
Acinetobacter baumannii [17] = assay: Antibacterial activity against efflux pump lacking Acinetobacter baumannii assessed as inhibition of bacterial growth; assay type: functional, organism-based
Pseudomonas aeruginosa [18] = assay: Antibacterial activity against multidrug resistant Pseudomonas aeruginosa BAA 2108 assessed as inhibition of bacterial growth incubated for 24 hrs in MHI medium by twofold serial dilution method; assay type: functional
Pseudomonas aeruginosa [19] = assay: Antibacterial activity against efflux pump lacking/recombinant OM pore producing Pseudomonas aeruginosa incubated for 24 hrs by twofold serial dilution method; assay type: functional; how it was run: as §2
Acinetobacter baumannii [20] = assay: Antibacterial activity against efflux pump lacking/recombinant OM pore producing Acinetobacter baumannii incubated for 24 hrs by twofold serial dilution method; assay type: functional; how it was run: as §2
Acinetobacter baumannii [21] = assay: Antibacterial activity against multidrug resistant Acinetobacter baumannii AYE assessed as inhibition of bacterial growth incubated for 24 hrs in M9-MOPS medium by twofold serial dilution method; assay type: functional
Acinetobacter baumannii [22] = assay: Antibacterial activity against multidrug resistant Acinetobacter baumannii AYE assessed as inhibition of bacterial growth incubated for 24 hrs in MHI medium by twofold serial dilution method; assay type: functional
Klebsiella aerogenes [23] = assay: Antibacterial activity against multidrug resistant Klebsiella aerogenes ATCC13048 assessed as inhibition of bacterial growth incubated for 24 hrs in M9-MOPS medium by twofold serial dilution method; assay type: functional
Pseudomonas aeruginosa [24] = assay: Antibacterial activity against efflux pump lacking Pseudomonas aeruginosa assessed as inhibition of bacterial growth; assay type: functional, organism-based
Pseudomonas aeruginosa [25] = assay: Antibacterial activity against multidrug resistant Pseudomonas aeruginosa BAA 2109 assessed as inhibition of bacterial growth incubated for 24 hrs in […] medium by twofold serial dilution method; assay type: functional
Escherichia coli [26] = assay: Antibacterial activity against efflux pump lacking/recombinant OM pore producing Escherichia coli assessed as inhibition of bacterial growth; assay type: functional, organism-based
Acinetobacter baumannii [27] = assay: Antibacterial activity against multidrug resistant Acinetobacter baumannii Ab5075 assessed as inhibition of bacterial growth incubated for 24 hrs in M9-MOPS medium by twofold serial dilution method; assay type: functional
Acinetobacter baumannii [28] = assay: Antibacterial activity against wild type Acinetobacter baumannii assessed as inhibition of bacterial growth; assay type: functional, organism-based
Klebsiella aerogenes [29] = assay: Antibacterial activity against multidrug resistant Klebsiella […] assessed as inhibition of bacterial growth incubated for 24 hrs in MHI medium by twofold serial dilution method; assay type: functional
Klebsiella pneumoniae [30] = assay: Antibacterial activity against multidrug resistant Klebsiella pneumoniae ATCC43816 assessed as inhibition of bacterial growth incubated for 24 hrs in MHI medium by twofold serial dilution method; assay type: functional
Klebsiella pneumoniae [31] = assay: Antibacterial activity against multidrug resistant Klebsiella pneumoniae ATCC43816 assessed as inhibition of bacterial growth incubated for 24 hrs in M9-MOPS medium by twofold serial dilution method; assay type: functional
Pseudomonas aeruginosa [32] = assay: Antibacterial activity against wild type Pseudomonas aeruginosa assessed as inhibition of bacterial growth; assay type: functional, organism-based
Acinetobacter baumannii [33] = assay: Antibacterial activity against multidrug resistant Acinetobacter baumannii Ab5075 assessed as inhibition of bacterial growth incubated for 24 hrs in MHI medium by twofold serial dilution method; assay type: functional
Klebsiella pneumoniae [34] = assay: Antibacterial activity against multidrug resistant Klebsiella pneumoniae ATCC43816 assessed as inhibition of bacterial growth incubated for 24 hrs in MHI medium by twofold serial dilution method; settings: ATCC43816, 24 h

Compound	IC50 (Escherichia coli [1])	MIC (Klebsiella pneumoniae [2])	IC50 (Pseudomonas aeruginosa [3])	MIC (Klebsiella pneumoniae [4])	MIC (Escherichia coli [5])	MIC (Escherichia coli [6])	IC50 (Escherichia coli [7])	IC50 (Acinetobacter baumannii [8])	MIC (Staphylococcus aureus)	IC50 (Escherichia coli [9])	IC50 (Acinetobacter baumannii [10])	MIC (Escherichia coli [11])	MIC (Pseudomonas aeruginosa [12])	MIC (Escherichia coli [13])	MIC (Pseudomonas aeruginosa [14])	MIC (Escherichia coli [15])	IC50 (Pseudomonas aeruginosa [16])	IC50 (Acinetobacter baumannii [17])	MIC (Pseudomonas aeruginosa [18])	MIC (Pseudomonas aeruginosa [19])	also measured
O=C1O[C@@H](CO)CN1c1ccc(-c2ccncc2)c(F)c1	0.8 µM	200 µM (≈ 57.7 µg/mL)	2.9 µM	100 µM (≈ 28.8 µg/mL)	6.25 µM (≈ 1.8 µg/mL)	25 µM (≈ 7.21 µg/mL)	44.3 µM	16.5 µM	1.56 µM (≈ 0.45 µg/mL)	5.6 µM	1.4 µM	6.25 µM (≈ 1.8 µg/mL)	≥ 200 µM	> 100 µM	> 200 µM	6.25 µM	48.2 µM	1.4 µM	≥ 200 µM	3.12 µM	MIC (Acinetobacter baumannii [20]): 6.25 µM; MIC (Acinetobacter baumannii [21]): 100 µM (≈ 28.8 µg/mL); MIC (Acinetobacter baumannii [22]): > 200 µM; MIC (Klebsiella aerogenes [23]): 200 µM (≈ 57.7 µg/mL); IC50 (Pseudomonas aeruginosa [24]): 8.1 µM; MIC (Pseudomonas aeruginosa [25]): > 200 µM; IC50 (Escherichia coli [26]): 1.3 µM; MIC (Acinetobacter baumannii [27]): 100 µM (≈ 28.8 µg/mL); IC50 (Acinetobacter baumannii [28]): 16.5 µM; MIC (Klebsiella aerogenes [29]): 200 µM (≈ 57.7 µg/mL); MIC (Klebsiella pneumoniae [30]): > 200 µM; MIC (Klebsiella pneumoniae [31]): 200 µM (≈ 57.7 µg/mL); IC50 (Pseudomonas aeruginosa [32]): 44.2 µM; MIC (Acinetobacter baumannii [33]): > 200 µM
C[n+]1ccc(-c2ccc(-c3ccc(N4C[C@H](CO)OC4=O)cc3F)cc2)cc1	0.5 µM	> 200 µM	> 100 µM	100 µM	12.5 µM	25 µM	15.4 µM	10 µM	12.5 µM	1.7 µM	10.8 µM	3.12 µM	> 200 µM	> 100 µM	> 200 µM	12.5 µM	> 100 µM	64 µM	> 200 µM	12.5 µM	MIC (Klebsiella pneumoniae [34]): > 200 µM; MIC (Acinetobacter baumannii [20]): 50 µM; MIC (Acinetobacter baumannii [21]): > 200 µM; MIC (Acinetobacter baumannii [22]): > 200 µM; MIC (Klebsiella aerogenes [23]): 50 µM; IC50 (Pseudomonas aeruginosa [24]): > 100 µM; MIC (Pseudomonas aeruginosa [25]): > 200 µM; IC50 (Escherichia coli [26]): 0.5 µM; MIC (Acinetobacter baumannii [27]): 200 µM; IC50 (Acinetobacter baumannii [28]): > 100 µM; MIC (Klebsiella pneumoniae [30]): > 200 µM; MIC (Klebsiella pneumoniae [31]): > 200 µM; IC50 (Pseudomonas aeruginosa [32]): > 100 µM; MIC (Acinetobacter baumannii [33]): > 200 µM
